In ChEMBL document CHEMBL1134284, “The biological effects of structural variation at the meta position of the aromatic rings and at the end of the alkenyl chain in the alkenyldiarylmethane series of non-nucleoside reverse transcriptase inhibitors” (J Med Chem, 2001):

What was measured:
[1] = (§1) Antiviral activity against ROJO virus strain in PBLs (peripheral blood lymphocytes); assay type: functional, cell-based; settings: Homo sapiens
Summary of the method: (§2)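 PBMCs isolated from hepatitis- and HIV-seronegative donors by Ficoll-Hypaque gradient and stimulated 3 days with phytohemagglutinin/IL-2. Infected with pediatric low-passage clinical isolates or NIAID subtype isolates, in RPMI 1640 with 10% FBS, 2 mM glutamine, penicillin/streptomycin. Replication read as supernatant reverse transcriptase activity. […] Run in triplicate, with AZT as positive control.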

[2] = Antiviral activity against subtype isolate B strain in PBLs (peripheral blood lymphocytes); assay type: functional, cell-based, Homo sapiens; summary of the method: as §2
[3] = Antiviral activity against subtype isolate A strain in PBLs (peripheral blood lymphocytes); assay type: functional, cell-based; settings: Homo sapiens; summary of the method: as §2
CCRF-CEM [4] = experiment: Antiviral activity against site directed resistant isolate HIV-1 L74V in CEM cells; assay type: functional, cell-based, Homo sapiens
Summary of the method: (§3)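 CEM-SS cells infected with low-cytopathicity site-directed RT-mutant NL4-3 clones (A98G, L74V, 4XAZT = D67N/K70R/T215Y/K219Q, 4XAZT/L100I). Replication was quantified by p24 ELISA rather than cytoprotection. […] Triplicate, variation of mean about 10%.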

[5] = Antiviral activity against multi drug resistant MDR 769 strain in PBLs (peripheral blood lymphocytes); assay type: functional, cell-based; settings: Homo sapiens
Summary of the method: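 PBMC from hepatitis- and HIV-seronegative donors isolated by Ficoll-Hypaque gradient and stimulated 3 days with phytohemagglutinin/IL-2 before infection. Medium RPMI 1640 with 10% FBS, 2 mM glutamine, penicillin/streptomycin. Replication read as supernatant reverse transcriptase activity. […] Run in triplicate, SD within triplicate under 10%; AZT positive control.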

[6] = Antiviral activity against subtype isolate D strain in PBLs (peripheral blood lymphocytes); assay type: functional, cell-based; settings: Homo sapiens; summary of the method: as §2
CCRF-CEM [7] = experiment: Antiviral activity against site directed resistant isolate HIV-1 Y181C in CEM cells; assay type: functional, cell-based, Homo sapiens
Summary of the method: (§4)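 CEM-SS cells in RPMI 1640 with 10% heat-inactivated FBS were infected with NL4-3 molecular clones carrying site-directed RT mutations. Cytoprotection from virus-induced syncytial killing was read by MTS/phenazine ethosulfate reduction (A490) 6 days after infection. […] Triplicate, variation of mean about 10%.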

[8] = Antiviral activity against Ba-L monocyte tropic isolate strain in monocyte; assay type: functional; settings: Homo sapiens
Summary of the method: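 Monocytes isolated from hepatitis- and HIV-seronegative donors by Ficoll-Hypaque gradient, cultured 6 days into macrophages, then infected with Ba-L. Medium RPMI 1640 with 10% FBS, 2 mM glutamine, penicillin/streptomycin. Replication read as p24 antigen by ELISA 6 days postinfection. […] Run in triplicate, with AZT as positive control.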

CCRF-CEM [9] = experiment: Antiviral activity against site directed resistant isolate HIV-1 L100I in CEM cells; assay type: functional, cell-based, Homo sapiens; summary of the method: as §4
CCRF-CEM [10] = experiment: Antiviral activity against site directed resistant isolates in HIV-1 A98G CEM cells; assay type: functional, cell-based, Homo sapiens; summary of the method: as §3
[11] = Antiviral activity against subtype isolate O strain in PBLs (peripheral blood lymphocytes); assay type: functional, cell-based, Homo sapiens; summary of the method: as §2
[12] = system: Human immunodeficiency virus type 1 (RF/HAT ISOLATE); experiment: Inhibitory concentration for cytopathicity of HIV-1RF in CEM-SS cells; assay type: functional, organism-based; settings: Human immunodeficiency virus 1, RF
Summary of the method: (§5)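 CEM-SS cells kept in RPMI 1640 with 10% heat-inactivated FBS, 2 mM glutamine, penicillin/streptomycin. Microtiter assay with cytopathic HIV-1 RF, or mock infection for toxicity. Viability read by MTS/phenazine ethosulfate reduction (absorbance 490 nm) 6 days after infection. […] Triplicate.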

CCRF-CEM [13] = experiment: Antiviral activity against site directed 4X AZT resistant isolate HIV-1 L100I in CEM cells; assay type: functional, cell-based, Homo sapiens; summary of the method: as §3
[14] = Antiviral activity against subtype isolate G strain in PBLs (peripheral blood lymphocytes); assay type: functional, cell-based; settings: Homo sapiens; summary of the method: as §2
[15] = Antiviral activity against TEKI virus strain in PBLs (peripheral blood lymphocytes); assay type: functional, cell-based; settings: Homo sapiens; summary of the method: as §2
CCRF-CEM [16] = experiment: Antiviral activity against site directed wild-type enzyme isolate HIV-1 NL4-3WT in CEM cells; assay type: functional, cell-based; settings: Homo sapiens
Summary of the method: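 Wild-type NL4-3 in CEM-SS cells, measured both by MTS cytoprotection 6 days after infection and by p24 ELISA. The IC50 is the mean of the two methods' values.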

CCRF-CEM [17] = experiment: Antiviral activity against site directed resistant isolate HIV-1 K103N in CEM cells; assay type: functional, cell-based, Homo sapiens; summary of the method: as §4
[18] = Antiviral activity against subtype isolate F strain in PBLs (peripheral blood lymphocytes); assay type: functional, cell-based, Homo sapiens; summary of the method: as §2
CCRF-CEM [19] = experiment: Antiviral activity against site directed resistant isolate HIV-1 V106A in CEM cells; assay type: functional, cell-based, Homo sapiens; summary of the method: as §4
[20] = (§6) Ratio of CC50/EC50 was determined; assay type: cell-based; settings: human, CEM-SS cells; read-out: TI
Summary of the method: (§7)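 HIV-1 RF–infected CEM-SS cells (RPMI 1640, 10% heat-inactivated FBS, 2 mM glutamine, penicillin/streptomycin), plus mock-infected CEM-SS in parallel. Cell killing and viability were read by MTS/phenazine ethosulfate reduction at 490 nm 6 days after infection. […] Index = CC50 ÷ EC50. Triplicate tests.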

[21] = Antiviral activity against subtype isolate C strain in PBLs (peripheral blood lymphocytes); assay type: functional, cell-based; settings: Homo sapiens; summary of the method: as §2
CCRF-CEM [22] = experiment: Antiviral activity against site directed 4X AZT resistant isolate HIV-1 in CEM cells; assay type: functional, cell-based, Homo sapiens; settings: Homo sapiens, CCRF-CEM
[23] = Antiviral activity against WEJO virus strain in PBLs (peripheral blood lymphocytes); assay type: functional, cell-based; settings: Homo sapiens; summary of the method: as §2
CEM-SS = experiment: Concentration required for cytotoxicity against mock infected CEM-SS cells; assay type: functional; settings: Homo sapiens; summary of the method: as §5
[24] = Antiviral activity against SLKA virus strain in PBLs (peripheral blood lymphocytes); assay type: functional, cell-based; settings: Homo sapiens; summary of the method: as §2
CCRF-CEM [25] = experiment: Antiviral activity against site directed resistant isolate HIV-1 V179D in CEM cells; assay type: functional, cell-based, Homo sapiens; summary of the method: as §4
CCRF-CEM [26] = experiment: Antiviral activity against site directed resistant isolate HIV-1 K101E in CEM cells; assay type: functional, cell-based, Homo sapiens
CCRF-CEM [27] = experiment: Antiviral activity against site directed resistant isolate HIV-1 Y188C in CEM cells; assay type: functional, cell-based, Homo sapiens; summary of the method: as §4
[28] = Antiviral activity against subtype isolate E strain in PBLs (peripheral blood lymphocytes); assay type: functional, cell-based; settings: Homo sapiens
PBL = experiment: as §1; assay type: functional, cell-based; settings: Homo sapiens; summary of the method: as §2
[29] = as §6; settings: read-out: TI; summary of the method: as §7
[30] = biological target: Human immunodeficiency virus type 1 reverse transcriptase (Human immunodeficiency virus 1, UniProt Q72547); experiment: Inhibitory activity against HIV-1 Reverse Transcriptase with rCdG as the template primer
Summary of the method: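 Cell-free assay with purified recombinant HIV-1 RT (p66/p51 dimer). Activity measured as [32P]GTP incorporation into the poly(rC)/oligo(dG) homopolymer template/primer. IC50 is reported as inhibition of enzyme activity.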

| Compound | IC50 [3] | IC50 (CCRF-CEM [4]) | IC50 [5] | IC50 [6] | IC50 (CCRF-CEM [7]) | IC50 [8] | IC50 (CCRF-CEM [9]) | EC50 [12] | IC50 (CCRF-CEM [13]) | IC50 [14] | IC50 [15] | IC50 (CCRF-CEM [16]) | IC50 (CCRF-CEM [17]) | IC50 (CCRF-CEM [19]) | IC50 [21] | IC50 (CCRF-CEM [22]) | IC50 [23] | CC50 (CEM-SS) | IC50 [24] | IC50 (CCRF-CEM [25]) | other results |
| --- | --- | --- | --- | --- | --- | --- | --- | --- | --- | --- | --- | --- | --- | --- | --- | --- | --- | --- | --- | --- | --- |
| COC(=O)CCCC=C(c1cc(Br)c(OC)c(C(=O)OC)c1)c1cc(Br)c(OC)c(C(=O)OC)c1 | 200 nM | 284 nM | 48800 nM | 180 nM | 8300 nM | 3600 nM | 84 nM | 1.3 nM | 320 nM | 300 nM | 900 nM | 400 nM | 350 nM | 9840 nM | 310 nM | 32 nM | 400 nM | 13000 nM | 1000 nM | 1300 nM | IC50 [1]: 540 nM; IC50 ([2]; Homo sapiens): 5400 nM; IC50 (CCRF-CEM [10]): 460 nM; IC50 ([11]; Homo sapiens): 16000 nM; IC50 [18]: 1900 nM; selectivity ratio [20]: 10000; IC50 (CCRF-CEM [26]): 594 nM; IC50 (CCRF-CEM [27]): 2000 nM; IC50 [28]: 200 nM |
| CCOC(=O)CCCC=C(c1cc(Cl)c(OC)c(C(=O)OC)c1)c1cc(Cl)c(OC)c(C(=O)OC)c1 | 200 nM | 885 nM | 45200 nM | 150 nM | 19100 nM | 8900 nM | 80 nM | 10 nM | 370 nM | 800 nM | 1000 nM | 580 nM | 270 nM | 10300 nM | 820 nM | 76 nM | 700 nM | 16000 nM | 900 nM | 2300 nM | IC50 (PBL): 390 nM; IC50 ([2]; Homo sapiens): 12500 nM; selectivity ratio [29]: 1600; IC50 [30]: 233 nM; IC50 (CCRF-CEM [10]): 13 nM; IC50 ([11]; Homo sapiens): 30000 nM; IC50 ([18]; Homo sapiens): 300 nM; IC50 (CCRF-CEM [26]): 164 nM; IC50 (CCRF-CEM [27]): 4100 nM; IC50 [28]: 200 nM |
| COC(=O)CCCC=C(c1cc(Cl)c(OC)c(C(=O)OC)c1)c1cc(Cl)c(OC)c(C(=O)OC)c1 | 100 nM | 469 nM | 16900 nM | 180 nM | > 20000 nM | 5400 nM | 408 nM | 13 nM | 490 nM | 600 nM | 800 nM | 850 nM | 600 nM | > 20000 nM | 410 nM | 75 nM | 600 nM | 31600 nM | 1300 nM | 1300 nM | IC50 [1]: 750 nM; IC50 [2]: 12700 nM; IC50 [11]: 12000 nM; IC50 ([18]; Homo sapiens): 1300 nM; IC50 (CCRF-CEM [26]): 366 nM; IC50 (CCRF-CEM [27]): 3300 nM |
